UHRF1 MBD2 ctr: UHRF1 methylated DNA binding inhibitors, primary screen, counter-screen for MBD2 inhibitor project, biochemical, TR-FRET, human UHRF1, single concentration | inhibition, % at 4.4 µM | 0.75% of 370,000 active | UHRF1 binding to methylated oligo; in the data active = inhibition above about 21%;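 also: UHRF1 SRA domain binding a hemimethylated CpG hairpin DNA probe; 0% = median of test compound wells and 100% = reference inhibitor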
Target sequence (Q96T88 whole entry, looked up, the tested form may be a part): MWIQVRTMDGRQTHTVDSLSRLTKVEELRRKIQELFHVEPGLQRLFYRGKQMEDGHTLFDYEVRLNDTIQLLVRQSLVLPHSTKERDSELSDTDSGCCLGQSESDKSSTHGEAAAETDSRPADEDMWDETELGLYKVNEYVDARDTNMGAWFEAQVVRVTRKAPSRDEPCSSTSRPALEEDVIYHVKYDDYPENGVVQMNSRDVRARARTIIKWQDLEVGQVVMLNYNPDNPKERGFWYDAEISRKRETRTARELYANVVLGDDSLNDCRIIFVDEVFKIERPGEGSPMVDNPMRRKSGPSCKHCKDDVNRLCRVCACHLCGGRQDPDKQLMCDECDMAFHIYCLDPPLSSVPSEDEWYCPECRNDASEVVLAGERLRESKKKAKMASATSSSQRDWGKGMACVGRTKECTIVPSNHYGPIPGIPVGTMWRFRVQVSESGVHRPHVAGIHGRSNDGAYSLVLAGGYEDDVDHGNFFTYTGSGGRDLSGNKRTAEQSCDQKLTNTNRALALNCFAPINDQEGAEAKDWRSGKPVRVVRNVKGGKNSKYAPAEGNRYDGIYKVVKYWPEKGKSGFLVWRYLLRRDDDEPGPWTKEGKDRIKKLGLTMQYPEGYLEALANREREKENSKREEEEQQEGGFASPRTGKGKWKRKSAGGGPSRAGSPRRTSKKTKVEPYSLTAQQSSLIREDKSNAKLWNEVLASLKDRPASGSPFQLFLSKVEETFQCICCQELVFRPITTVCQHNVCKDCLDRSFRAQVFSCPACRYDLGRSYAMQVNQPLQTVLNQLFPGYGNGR
TDP2 inh: human TDP2 enzyme inhibitors, primary screen, biochemical, epi absorbance, recombinant enzyme | T5PNP hydrolysis, p-nitrophenol absorbance 415 nm | Tyrosyl-DNA phosphodiesterase 2 (Homo sapiens), O95551 | 0.34% of 370,000 active | AID 720702, 2013 | inhibition, % at 12.8 µM;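 active = inhibition above the mean of all tested compounds plus 3 SD, set per campaign, cut at about 25% in these data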;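 also: 0% = DMSO with enzyme and 100% = buffer with substrate but no TDP2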
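Material: recombinant human TDP2; quantity: TDP2 enzyme at 120 nM final; medium: Tris-HCl pH 7.5 with MgCl2; compound: single concentration, 12.8 µM nominal, with 1% DMSO; incubation: 2 h enzyme incubation at 37 °C; signal: epi absorbance; measure: percent inhibition; benchmarks: high control without enzyme, low control DMSO plus TDP2; repeats: singlicate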
MBD2 inh: inhibitors of MBD2 binding to methylated DNA, primary screen, biochemical, TR-FRET, DNA-binding domain, human | Methyl-CpG-binding domain protein 2 (Homo sapiens), Q9UBB5 | MBD2 binding to methylated oligonucleotide | inhibition, % at 4.4 µM | 0.31% of 370,000 active; in the data active = inhibition above about 13%
LEDGF integ inh: blockers of LEDGF/p75-dependent integrase strand transfer – biochemical, TR-FRET, high throughput, primary screen | TR-FRET IN-LEDGF/p75 DNA integration, Eu/Cy5 | inhibition, % at 3.7 µM | 0.64% of 370,000 active | AID 743269, 2014;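 active = inhibition above the screen-wide mean plus 3 SD, cut at about 13% in these data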;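 also: signal is the Cy5 over europium emission ratio at 671 and 618 nm; 0% = plate median of compound wells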
IN multimer act: HIV-1 IN multimer formation enhancers, counter-screen for LEDGF/p75 integration inhibitor project, biochemical, TR-FRET | shares compounds with LEDGF integ inh | TR-FRET HIV-1 integrase multimerization | activation, % at 7.7 µM | 17% of 2,000 active | AID 1053131, 2014; in the data active = activation above about 8.9%
TR-FRET interf: TR-FRET optical interference artefacts, confirmation, artefact control for LEDGF/p75-dependent integration inhibitor project, biochemical, HIV-1 IN multimerization; shares compounds with LEDGF integ inh; TR-FRET optical interference counterscreen; inhibition, % at 7.7 µM; 2,000 tested, under 10 active; AID 1053135, 2014;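 active = inhibition above the mean over all tested compounds plus 3 SD, which no compound reached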;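 also: 0% = integrase with antibodies and DMSO and 100% = antibodies without integrase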
LEDGF integ conf: inhibitors of HIV-1 IN-LEDGF/p75 DNA integration, confirmation, biochemical, TR-FRET | shares compounds with LEDGF integ inh | 36% of 2,000 active | TR-FRET LEDGF/p75-dependent HIV-1 integration | inhibition, % at 3.7 µM; in the data active = inhibition above about 14%
Starred values were filed as active, the others as inactive; nt = not tested or not shown. Only some compounds are listed: those with a hit (about 1.6% of all), similar ones and a draw of the others.

SMILES | UHRF1 MBD2 ctr | TDP2 inh | MBD2 inh | LEDGF integ inh | IN multimer act | TR-FRET interf | LEDGF integ conf
O=C(CCc1nc(-c2ccccc2F)no1)NCCc1cccc(F)c1 | 2 | 1 | 2 | -4 | nt | nt | nt
O=C(/C=C/c1ccco1)Oc1cccc2cccnc12 | 3 | -10 | -6 | 14* | 0 | 0 | -12
CNC(=O)c1ccc(CN(C)CC(=O)Nc2ccccc2C(=O)NC2CC2)cc1 | 2 | 5 | -1 | 75* | -1 | 4 | -2
O=C(COC(=O)C1CCN(S(=O)(=O)c2ccc3c(c2)OCCO3)CC1)NC1CCS(=O)(=O)C1 (stereo not drawn) | 1 | -3 | 1 | 81* | 0 | 1 | 1
O=C(Nc1nc(-c2ccco2)c(-c2ccco2)s1)C1CCC1 | 7 | 7 | 4 | 17* | 2 | -9 | 21*
C/C(=C\C(=O)c1ccc(F)cc1)Nc1ccc(N2CCOCC2)cc1 | 1 | 21 | -3 | 23* | 2 | -9 | -4
C[C@H]1[C@@H](OC(=O)Nc2ccccc2F)CC[C@@]23CCCN2C(=O)CCC[C@@H]13 | -1 | 2 | -4 | 0 | nt | nt | nt
CCOC(=O)c1sc(NC(=O)CNCc2cccnc2)c(C(=O)OCC)c1C | 0 | 1 | -4 | 1 | nt | nt | nt
CC(C)(O)CNC(=O)C(Cc1ccccc1)N1C(=O)c2ccccc2C1=O (stereo not drawn) | 10 | -6 | 3 | 77* | 0 | 0 | -6
COc1ccc(C(=O)NCC2CCN(C(=O)C(=O)c3cccs3)CC2)c(OC)c1 | -2 | 4 | 1 | 2 | nt | nt | nt
COc1cccc(NC(=O)CSc2nnc(-c3ccco3)c(-c3ccco3)n2)c1 | 14 | 9 | 2 | 25* | 8 | -30 | 39*
COc1cc(/C=N/n2c(-c3cc(-c4ccccc4)n[nH]3)n[nH]c2=S)ccc1OCc1ccccc1 | 4 | -13 | 5 | -5 | nt | nt | nt
O=[N+]([O-])c1ccccc1-c1ccc(/C=N/n2cnnc2)o1 | -1 | 12 | -7 | 1 | nt | nt | nt
CC(=C/c1ccco1)/C=N/NC(=O)Cc1cccn1C | 5 | -2 | 2 | 21* | -1 | 5 | 10
CC1CN(C)C(C)C/C1=N/Oc1ccccc1[N+](=O)[O-] (stereo not drawn) | -5 | 16 | -7 | 26* | 1 | -3 | 1
CSc1ccc(C2C(C#N)=C(N)Oc3c2ccc(=O)c2c(C)oc(C)c32)cc1 (stereo not drawn) | -4 | -3 | -2 | -2 | nt | nt | nt
O=C(Nc1cccc(F)c1)OCCCN1CCC2(CCC(c3ccccc3)CC2)C1 (stereo not drawn) | 0 | -2 | 3 | 0 | nt | nt | nt
CC(=O)N(C)C1=C(O)c2ccccc2C(=O)C1=O | -10 | 5 | -6 | 1 | nt | nt | nt
O=C(NC1CCCC1)C1(C(=O)C2CC2)CC(c2ccccn2)=NO1 (stereo not drawn) | 3 | -6 | 0 | 1 | nt | nt | nt
COC(=O)c1c(NC(=O)CN2CCC3(O)CCCCC3C2c2ccc(F)cc2)sc(C)c1C (stereo not drawn) | 4 | -9 | 2 | 5 | nt | nt | nt
CCOC(=O)C(=O)Cc1cccnn1 | 25* | 12 | 1 | 22* | 3 | -13 | 50*
Cc1ccc(C2CCC3(CCC(=O)N3CCOC(=O)Nc3ccc(Br)cc3)CC2)cc1 (stereo not drawn) | -1 | 3 | -5 | -3 | nt | nt | nt
N#CCC1(O)C(=O)N(Cc2ccccc2)c2ccccc21 (stereo not drawn) | -3 | -2 | 2 | 76* | 1 | -3 | -10
CCCNC(=O)c1cc(C2CCCN(S(=O)(=O)c3cccc4cccnc34)C2)on1 (stereo not drawn) | -1 | -7 | 1 | 37* | -4 | 15 | 1
CCCCCCCCN1C(=O)[C@@H](CC(=O)NCCCOCCCC)C[C@@]2(C(=O)OC)C1=C[C@H](C(C)(C)C)O[C@@H]2C | 0 | -14 | 6 | -3 | nt | nt | nt
SMILES | UHRF1 MBD2 ctr | TDP2 inh | MBD2 inh | LEDGF integ inh | IN multimer act | TR-FRET interf | LEDGF integ conf
N#Cc1cccc(CNCC(=O)N2CCC3(CC2)OCCO3)c1 | -1 | 7 | -4 | 3 | nt | nt | nt
CCCC[C@@H]1CNC(=O)C(=O)N1CC1CCCCC1 | -1 | 4 | -4 | -1 | nt | nt | nt
COC(=O)[C@]12C[C@H](CC(=O)N3CCN(C(=O)C4CC4)CC3)C(=O)N(Cc3ccc(Cl)cc3Cl)C1=C[C@H](C(C)(C)C)O[C@@H]2C | 0 | -5 | 6 | 3 | nt | nt | nt
COC(=O)[C@]12C[C@H](CC(=O)NCCc3ccccc3OC)C(=O)N(Cc3ccc(Cl)cc3Cl)C1=C[C@H](C(C)(C)C)O[C@@H]2C | -3 | 2 | 3 | 0 | nt | nt | nt
COC(=O)[C@]12C[C@H](CC(=O)NCc3ccccc3)C(=O)N(CCc3ccc(OC)c(OC)c3)C1=C[C@H](C(C)C)O[C@@H]2C1CC1 | 0 | 0 | 3 | 0 | nt | nt | nt
CCCCOc1ccc(C(=O)N/C(=C\c2ccc([N+](=O)[O-])cc2)C(=O)OCc2ccco2)cc1 | -2 | 1 | 7 | 21* | 0 | -1 | -2
Cc1c2ccccc2nc2c(F)c(NC(C)C)c(F)c(F)c12 | -6 | 2 | -6 | 13* | 1 | -5 | 4
CCOC(=O)c1ccc(CC(=O)c2ccc(O)c(O)c2O)o1 | 24* | -6 | 4 | 74* | 5 | -25 | 58*
CCc1noc(C)c1C(=O)Nc1cccc(S(=O)(=O)N2CCCCCC2)c1 | 0 | 20 | 2 | -1 | nt | nt | nt
O=C(/C=C\c1ccco1)Oc1cccc2cccnc12 | 1 | -5 | 0 | 4 | nt | nt | nt
CC(NS(=O)(=O)c1ccc(Cl)cc1)C(=O)NCc1ccco1 (stereo not drawn) | 25* | -15 | 10 | 18* | 0 | 2 | -11
CC(C)c1ccccc1NC(=O)CN1C(=O)c2ccccc2C1=O | 1 | -8 | -5 | 73* | -2 | 9 | 2
COc1ccc(CCNC(=O)Cn2c(=O)oc3cc(Cl)ccc32)cc1OC | -2 | 4 | 1 | 34* | 0 | 1 | -1
CCCc1cc(=O)oc2cc(OCC(=O)NCC3CCC(C(=O)O)CC3)ccc12 (stereo not drawn) | -2 | 0 | -2 | 33* | -4 | 14 | 0
C#CCNC(=O)C[C@@H]1C[C@@]2(C(=O)OCC)CCCC=C2N(Cc2ccccc2)C1=O | -1 | 2 | 4 | 19* | -2 | 12 | -1
COC(=O)c1cc2c(c3c4cc(F)ccc4n(S(=O)(=O)c4ccc(C)cc4)c13)C(=O)N(c1ccc(OC)cc1)C2 | 1 | -4 | 4 | -1 | nt | nt | nt
CCc1ccc(NC(=O)CSc2nc3c(c(=O)n(C)c(=O)n3C)n2C)cc1 | -2 | 1 | -1 | -4 | nt | nt | nt
